Measured values: ChEMBL document CHEMBL1142228, “Alternative chemical modifications reverse the binding orientation of a pharmacophore scaffold in the active site of macrophage migration inhibitory factor” (J Biol Chem, 2007)

biological target: T1, Macrophage migration inhibitory factor (Homo sapiens, UniProt P14174); test: Inhibition of MIF-mediated dopachrome tautomerase activity; details: not given
T1 sequence (P14174 whole entry): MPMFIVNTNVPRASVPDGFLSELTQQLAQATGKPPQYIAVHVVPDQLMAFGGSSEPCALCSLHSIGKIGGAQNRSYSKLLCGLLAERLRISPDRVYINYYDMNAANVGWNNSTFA
Method in brief: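 l-Dopachrome methyl ester substrate (2.4 mm prepared stock, from sodium periodate oxidation of l-3,4-dihydroxyphenylalanine methyl ester) added to recombinant MIF (50 nm) in 50 mm potassium phosphate, pH 6, 0.5 mm EDTA at room temperature.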

Row | IC50 | Structure (SMILES)
1 | 11 µM | O=C(O/N=C/c1ccc(O)cc1)C1CCC1
2 | 3 µM | O=C(CCC1CCCCC1)O/N=C/c1ccc(O)cc1
3 | 25 µM | CC(C)C(=O)O/N=C/c1ccc(O)cc1
4 | 113 µM | CC(C)(C)C(=O)O/N=C/c1ccc(O)cc1
5 | 147 µM | CC(=O)O/N=C/c1ccc(O)cc1
6 | 4 µM | O=C(O/N=C/c1ccc(O)cc1)C1CCCC1
7 | 14.5 µM | CCCCC(=O)O/N=C/c1ccc(O)cc1
8 | 7 µM | CC(C)CC(=O)O/N=C/c1ccc(O)cc1
9 | 7 µM | CC(C)(C)CC(=O)O/N=C/c1ccc(O)cc1
10 | 7 µM | O=C(O/N=C/c1ccc(O)cc1)c1ccccc1
11 | 3.4 µM | O=C(O/N=C/c1ccc(O)cc1)C1CC=CCC1 (stereo not drawn)

system: Mus musculus; test: Increase in survival rate in cecal ligation and puncture-induced peritonitis mouse model administered twice a day after 24 hrs of sepsis induction at 3.5 mg/kg, ip for 3 days; type: functional; details: route intraperitoneal
Method in brief: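 Mice anaesthetised with ketamine 100 mg/kg plus xylazine 8 mg/kg im. Cecum ligated below the ileocecal valve and punctured once with a 22-gauge needle. Post-surgery: Premaxin 0.5 mg/kg sc and saline 20 ml/kg sc. Dosing ip in 20% aqueous DMSO vehicle began 24 h post-CLP, twice daily for 3 days. n = 13 per group; survival followed 2 weeks.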

Row | Structure (SMILES) | survival at 3.5 mg/kg
12 | O=C(O/N=C/c1ccc(O)cc1)C1CCCCC1 | 70%

biological target: Transcription factor p65 (Mus musculus) (UniProt Q04207); test: Inhibition of NF-kappaB activation in LPS-induced mouse RAW264.7 cells by electrophoretic mobility shift assay; details: not given
Sequence (Q04207 whole entry, looked up): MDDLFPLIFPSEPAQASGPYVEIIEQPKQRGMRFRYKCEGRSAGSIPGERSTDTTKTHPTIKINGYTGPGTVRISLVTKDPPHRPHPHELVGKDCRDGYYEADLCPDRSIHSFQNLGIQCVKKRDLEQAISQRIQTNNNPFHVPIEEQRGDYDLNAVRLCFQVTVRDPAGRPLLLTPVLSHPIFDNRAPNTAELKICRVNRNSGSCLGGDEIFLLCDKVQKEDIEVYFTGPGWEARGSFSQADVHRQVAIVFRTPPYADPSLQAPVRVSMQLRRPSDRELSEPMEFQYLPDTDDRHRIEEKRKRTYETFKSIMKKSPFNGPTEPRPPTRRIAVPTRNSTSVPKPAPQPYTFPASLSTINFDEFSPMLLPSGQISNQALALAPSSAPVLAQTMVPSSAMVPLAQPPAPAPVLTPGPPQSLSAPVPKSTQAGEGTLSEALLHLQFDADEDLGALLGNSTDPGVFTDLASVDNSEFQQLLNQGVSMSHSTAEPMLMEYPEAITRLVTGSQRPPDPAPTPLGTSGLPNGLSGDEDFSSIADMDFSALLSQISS

Row | Structure (SMILES) | Activity
13 | O=C(O/N=C/c1ccc(O)cc1)C1CCCCC1 | Dose-dependent effect
